# Bioassay records deposited in PubChem by several laboratories.
# Shown are actives, neighbours in structure and some others; about 1.4% of the full set was active somewhere.
# Calpain2 inh = blocks pig calpain II enzyme activity; inhibition, % at 16 µM; purified calpain II, fluorogenic peptide substrate, 30 min; 220,000 compounds, 0.37% hits;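 active means inhibition above about 50%, limit read from the data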
# Furin inhibitor = inhibitors of human furin; 220,000 compounds, 0.061% hits; purified furin, fluorogenic substrate cleavage; inhibition, % at 20 µM or 30 µM; P09958; in the data active means inhibition above about 25%
# KLK5 inh = blocks human kallikrein 5 protease activity. inhibition, % at 5 µM. 210,000 compounds, 0.59% hits. AID 873. recombinant hK5, fluorogenic AMC substrate cleavage;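 active means inhibition of 40% or more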;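 further: 0% = enzyme controls without compound and 100% = no-enzyme blanks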
# FXIa inh = inhibitors of human coagulation factor XIa; P03951; purified FXIa, Boc-Glu-Ala-Arg-AMC fluorogenic substrate; inhibition, % at 5 µM; 220,000 compounds, 0.14% hits; AID 798;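 active means inhibition of at least 40%; inactive means inhibition below 40%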;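 further: fluorescence of freed AMC excited at 355 nm; 0% = enzyme without compound and 100% = no enzyme blank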
# Target sequence (P03951 19-387 limits assumed): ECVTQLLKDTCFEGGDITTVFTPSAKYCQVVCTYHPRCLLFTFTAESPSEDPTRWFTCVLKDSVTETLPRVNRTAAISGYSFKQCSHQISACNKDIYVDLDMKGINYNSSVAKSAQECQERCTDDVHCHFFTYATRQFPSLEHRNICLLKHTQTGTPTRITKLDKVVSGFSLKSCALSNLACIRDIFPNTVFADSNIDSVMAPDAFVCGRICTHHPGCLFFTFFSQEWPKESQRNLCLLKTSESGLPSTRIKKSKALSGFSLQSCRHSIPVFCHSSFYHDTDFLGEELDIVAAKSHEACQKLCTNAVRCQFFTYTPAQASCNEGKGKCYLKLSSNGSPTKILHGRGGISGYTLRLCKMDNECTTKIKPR
# Target sequence (P03951 388-625 limits assumed): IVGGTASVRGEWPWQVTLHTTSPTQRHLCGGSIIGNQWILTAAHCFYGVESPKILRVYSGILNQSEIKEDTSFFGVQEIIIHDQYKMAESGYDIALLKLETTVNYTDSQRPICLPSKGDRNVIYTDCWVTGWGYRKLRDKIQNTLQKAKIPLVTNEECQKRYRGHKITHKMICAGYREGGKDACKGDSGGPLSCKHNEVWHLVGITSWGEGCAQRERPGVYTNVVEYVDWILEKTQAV
# FXIIa inh 1536 = factor XIIa (human) inhibition; P00748; purified FXIIa, Boc-QGR-AMC fluorogenic substrate, 2 h; inhibition, % at 5 µM; 220,000 compounds, 0.3% hits; in the data active means inhibition above about 40%;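 further: 0% = enzyme with no compound and 100% = blank without enzyme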
# Thrombin inh = blocks human thrombin protease activity; inhibition, % at 5 µM; alpha-thrombin, Boc-VPR-AMC fluorogenic substrate cleavage; 220,000 compounds, 0.26% hits; P00734;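 active means inhibition at or above 40%; inactive means inhibition below 40%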;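 further: 0% = enzyme with no compound and 100% = wells without enzyme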
#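 Test system: human alpha-thrombin protein / Dosing: one concentration per compound, 5 µM, with 0.2% DMSO / Medium: pH 7.5 Tris-saline with Tween 20 / Benchmarks: no-compound enzyme wells and no-enzyme blanks / Read-out basis: percent inhibition of thrombin substrate cleavage / Timing: reaction at room temperature / Measured by: fluorescence, ex 355 nm, em 460 nm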
# The depositor's hits bear a star.
SMILES,Calpain2 inh,Furin inhibitor,KLK5 inh,FXIa inh,FXIIa inh 1536,Thrombin inh
Nc1ccccc1Nc1ccncc1[N+](=O)[O-],-1.9,-22.1,-2.2,-3.0,-11.5,-7.9
CCC(=O)Nc1ccc(C(=O)CSc2nc3ccccc3cc2CC)cc1,11.9,-13.7,59.6*,0.9,21.2,104.4*
CN(C)C(CNC(=O)CSc1nnc(-c2ccco2)o1)c1ccccc1 (stereo unspecified),9.0,-26.7,74.1*,7.2,33.4,26.1
CCOC(=O)n1c(=O)n(Cc2ccccc2)c2ccccc21,-2.8,-17.9,-4.1,4.1,13.2,1.0
Fc1cc(F)c2nc(N3CCCC3)sc2c1,15.4,2.1,36.0,32.0,102.6*,0.9
Cc1cc(C(F)(F)F)n(-c2nc(C(=O)Nc3cccnc3)cs2)n1,1.4,-21.8,-30.0,-9.7,-8.9,-0.3
CCOC(=O)N1CCN(C(=O)c2ccc(OCC)cc2)CC1,-22.7,-38.3,-6.6,-2.9,8.3,-30.6
O=C(NCCc1ccccc1)c1cc(=O)c2ccccc2o1,15.0,-14.4,47.0*,23.6,52.0*,17.0
CCOC(=O)c1ccc(NC(=O)NC2CCN(CC(=O)NCc3ccc4c(c3)OCO4)CC2)cc1,12.6,-27.7,30.2,9.8,13.7,43.3*
Cc1nn(C)c(C)c1/C=C1/SC(=S)NC1=O,16.4,18.9,5.9,-4.2,-2.5,-2.4
N#Cc1ccccc1NC(=O)COC(=O)COc1ccccc1[N+](=O)[O-],-17.5,-14.5,1.9,2.7,14.2,42.4*
O=C(Nc1ccc(Cl)c(Cl)c1)c1ccc(Cn2cc(Cl)cn2)cc1,52.8*,13.5,8.0,1.9,3.1,-12.2
O=C(NC(=S)N1CCc2ccccc21)c1ccc(Br)o1,-5.2,-18.8,-1.4,-5.5,5.9,-8.0
COc1ccc2cc(C(c3nnnn3C3CCCC3)N3CCCCCC3)c3nnnn3c2c1 (stereo unspecified),5.5,-18.7,-5.9,4.3,13.0,3.8
O=C(Cn1nc(-c2ccc(Cl)cc2)ccc1=O)NCC1CCCO1 (stereo unspecified),-2.7,-31.0,51.0*,5.7,16.2,17.3
COC(=O)c1ccccc1NC(=O)Oc1ccc(C(C)C)cc1,-27.3,-4.3,52.4*,8.7,12.6,20.9
CCOC(=O)c1cnc(-c2ccccc2)nc1-c1ccccc1,35.9,-1.5,11.7,-6.1,3.0,1.0
Cc1ccc(NCc2nnc(SCC(N)=O)o2)c(C)c1,-29.2,-30.3,-2.6,-6.1,4.3,16.8
CCOC(=O)c1sc(NC(=O)CSc2nnc(Cc3ccccc3)o2)c(C(=O)OCC)c1C,29.6,-14.7,73.6*,9.0,22.3,12.4
CC(=O)c1cccc(NC(=O)N2CCCC2C(=O)Nc2cccc(C)c2)c1 (stereo unspecified),-2.8,-14.4,-11.6,-0.8,9.1,-15.0
Cc1nn2c(CN(C(=O)COc3ccccc3)c3ccccc3)nnc2c2ccccc12,18.7,-13.4,-17.2,2.2,-2.7,-7.2
C=CCO/N=C(/CCC)C1=C(N)CC(C)(C)CC1=O,7.9,-24.0,-2.3,-6.6,-0.1,-9.4
CCCCCCc1nnc(NC(=O)OCC)s1,-4.7,-15.8,-7.7,-9.7,-7.1,-5.7
COc1cc(NC(=O)c2ccco2)c(OC)cc1NC(=O)CSc1nnc(-c2cccs2)n1C,-6.3,-10.8,6.9,21.1,28.8,7.5
Cc1cccc(Cn2c(Sc3nc(C)cs3)nc3c2c(=O)[nH]c(=O)n3C)c1,-2.8,-13.8,0.4,6.1,13.5,2.5
SMILES,Calpain2 inh,Furin inhibitor,KLK5 inh,FXIa inh,FXIIa inh 1536,Thrombin inh
Cc1cc(C)c(C#N)c(SCC(=O)c2ccccc2)n1,5.1,-17.1,-3.5,-5.1,2.0,-13.7
CCOC(=O)c1c(NC(=O)CSc2nc3ccccc3s2)sc(C(C)=O)c1C,3.1,-16.2,47.3*,9.4,17.3,5.1
COC(=O)c1ccccc1NC(=S)NC(=O)COc1ccc(C(C)C)cc1,16.0,-17.1,-12.0,2.7,9.1,-4.6
O=C1c2cccc3cccc(c23)C(=O)N1OS(=O)(=O)c1ccc(Cl)cc1,-211.1,-16.5,-24.5,2.6,5.6,-0.7
O=C(CS(=O)(=O)Cc1ccccc1)Nc1ccc(S(=O)(=O)N2CCOCC2)cc1,-8.0,-21.6,-4.8,7.5,2.4,-4.6
CCCOc1ccc(OCCN2CCCC(C)C2)cc1 (stereo unspecified),50.0*,-33.4,-8.6,8.6,15.9,2.7
CCCCC(CC)CNC(=O)/C=C/c1ccc(F)cc1 (stereo unspecified),18.7,19.2,-13.7,-6.5,-2.2,-9.2
CC1=C(C(=O)OCC2CCCO2)C(c2ccc(C)cc2)C2=C(CCCC2=O)N1 (stereo unspecified),-122.8,-31.0,8.6,-4.3,7.9,-1.6
CN1CCC/C1=C/C=C1\SC(=S)NC1=O,59.7*,10.7,15.5,19.1,17.1,26.6
COc1ccccc1NC(=O)N1CCCC1C(=O)NC1CCCCC1 (stereo unspecified),7.6,-14.1,22.4,11.0,14.7,53.6*
CCN(CC)Cc1ccccc1Sc1ccccc1,20.4,-20.6,43.7*,7.7,4.5,44.3*
O=C(CN1C(=O)C2C3C=CC(C3)C2C1=O)NCc1ccc2c(c1)OCO2 (stereo unspecified),-7.4,27.3*,-9.8,-6.3,-6.7,1.0
CN1CCN(CCNC(=O)c2cn(Cc3ccccc3F)nn2)CC1,15.0,-10.6,20.1,28.7,60.1*,15.2
Cc1ccc2cc(CCNC(=O)c3cc4ccccc4o3)c(=O)[nH]c2c1C,54.1*,-23.1,33.3,34.5,29.0,16.0
CCCN(/C=N/c1sc2c(c1C#N)CCCCC2)CCC,1.1,-0.1,1.8,0.7,17.2,-0.2
Cc1oc(C(C)(C)C)cc1C(=O)Nc1ccc2c(c1)OCCO2,7.3,-22.0,40.1*,0.0,3.0,21.6
COc1cccc(N2C(=O)CC(NNc3nc4ccccc4s3)C2=O)c1 (stereo unspecified),19.5,-4.0,40.3*,17.5,14.2,19.0
CC12CCC(c3c(C(=O)Nc4nccs4)nn(-c4ccccc4)c31)C2(C)C (stereo unspecified),6.0,-5.7,52.0*,11.5,22.1,13.8
COc1ccc(C2C(=O)c3ccccc3C2=O)cc1OC,8.1,3.2,18.1,8.9,17.3,55.7*
CCCc1nc(NC(C)=O)c(C#N)c(-c2ccco2)c1CC,-4.6,-24.5,19.6,17.9,23.0,40.4*
Cc1ccc(-c2nc(-c3ccccn3)no2)cc1[N+](=O)[O-],-7.9,-6.9,0.4,2.8,5.0,-3.6
